{
  "source": "ChEMBL document CHEMBL1134542",
  "about": "“Experimental precedent for the need to involve the primary hydration layer of DNA in lead drug design” (J Med Chem, 2001)",
  "format_in_all_cases": "nucleic-acid assay",
  "key": {"Nucleic Acid [1]": {"system": "Nucleic Acid", "test": "Kinetically Defined Association Constant for 28-mer AATT hairpin.", "outline": "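Stopped-flow fluorescence at 20 °C, pH 7.5 (50 mM Tris, 0.1 M NaCl). 2 nM dye was mixed with excess 28-mer AATT hairpin, with excitation at 366 nm and emission through a 418 nm cutoff filter. Inverse time constants from monoexponential traces versus concentration gave kon. koff came from dissociation with excess poly[d(A-5BrU)]. Kkin = kon/koff.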"}, "Nucleic Acid [2]": {"system": "Nucleic Acid", "test": "Association constant for binding to AATT 28-mer AATT hairpin", "outline": "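Fluorometric equilibrium titration at 20 °C in 50 mM Tris, 100 mM NaCl, pH 7.5. A fixed 0.7-1.6 nM dye in a silanized quartz cuvette was titrated with excess 28-mer T4-looped AATT hairpin (3.54 μM stock). The rise in fluorescence was fitted to the quadratic binding equation, with dilution taken into account. Above about 4 × 10^9 M^-1, dye concentration was an extra fitting parameter.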"}, "Nucleic Acid [3]": {"system": "Nucleic Acid", "test": "Association constant for binding to AATT duplex", "outline": "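Fluorometric equilibrium titration at 20 °C in 50 mM Tris, 100 mM NaCl, pH 7.5. The fluorescence increase was fitted to the quadratic binding equation, with dilution corrected.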"}},
  "data": [
    {"smiles": "CN1CCN(c2ccc3[nH]c(-c4ccc5[nH]c(-c6ccc(O)cc6)nc5c4)nc3c2)CC1", "values": [
      {"measurement": "Kkin", "setting": "Nucleic Acid [1]", "result": "5.9e-08", "unit": "M⁻¹"},
      {"measurement": "Ka", "setting": "Nucleic Acid [2]", "result": "5.2e-08", "unit": "M⁻¹"},
      {"measurement": "Ka", "setting": "Nucleic Acid [3]", "result": "4.1e-08", "unit": "M⁻¹"}
    ]}
  ]
}
